# Data: ChEMBL document CHEMBL4715736, “Identification of anticancer agents based on the thieno[2,3-b]pyridine and 1H-pyrazole molecular scaffolds” (2016)
# What was measured:
# Type in all cases: functional
# Settings in all cases: read-out: Activity
# HL-60(TB) = experiment: Growth inhibition of human HL-60(TB) cells assessed as cell growth at 10 uM incubated for 48 hrs by sulforhodamine B assay relative to control
# In short: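 Screened by the NCI Developmental Therapeutics Program on its panel of 60 human tumour cell lines. Compounds were first tested at a single 10 µM dose, and compounds active there went to dose-response curves. Growth is expressed relative to untreated control (100%). GI50 (50% of maximal proliferation inhibition) and TGI (total growth inhibition) were derived from the dose-response data.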
# MOLT-4 = experiment: Growth inhibition of human MOLT-4 cells assessed as cell growth at 10 uM incubated for 48 hrs by sulforhodamine B assay relative to control
# In short: (§1)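 Submitted to the NCI Developmental Therapeutics Program for the NCI60 human tumour cell line panel. First screen at a single 10 µM concentration. Read-out is growth relative to untreated control cells set at 100%.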
# RPMI-8226 = experiment: Growth inhibition of human RPMI-8226 cells assessed as cell growth at 10 uM incubated for 48 hrs by sulforhodamine B assay relative to control
# In short: (§2)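 Run by the NCI Developmental Therapeutics Program as part of its 60-line human tumour panel. Each compound tested at a single 10 µM dose. Growth expressed as % relative to untreated control cells (100%).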
# SR = experiment: Growth inhibition of human SR cells assessed as cell growth at 10 uM incubated for 48 hrs by sulforhodamine B assay relative to control; in short: as §2
# NCI-H226 = experiment: Growth inhibition of human NCI-H226 cells assessed as cell growth at 10 uM incubated for 48 hrs by sulforhodamine B assay relative to control; in short: as §1
# NCI-H322M = experiment: Growth inhibition of human NCI-H322M cells assessed as cell growth at 10 uM incubated for 48 hrs by sulforhodamine B assay relative to control; in short: as §1
# NCI-H460 = experiment: Growth inhibition of human NCI-H460 cells assessed as cell growth at 10 uM incubated for 48 hrs by sulforhodamine B assay relative to control; in short: as §1
# HCC 2998 = experiment: Growth inhibition of human HCC 2998 cells assessed as cell growth at 10 uM incubated for 48 hrs by sulforhodamine B assay relative to control
# In short: (§3)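 NCI Developmental Therapeutics Program NCI60 panel. Compounds that were active in the 10 µM one-dose screen went on to dose–response testing. Growth at each concentration is expressed relative to untreated control (100%). GI50 (concentration giving 50% of maximal inhibition of proliferation) and TGI (concentration giving total growth inhibition) were derived from the curves.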
# HCT-116 = experiment: Growth inhibition of human HCT-116 cells assessed as cell growth at 10 uM incubated for 48 hrs by sulforhodamine B assay relative to control; in short: as §1
# KM12 = experiment: Growth inhibition of human KM12 cells assessed as cell growth at 10 uM incubated for 48 hrs by sulforhodamine B assay relative to control; in short: as §1
# SW-620 = experiment: Growth inhibition of human SW-620 cells assessed as cell growth at 10 uM incubated for 48 hrs by sulforhodamine B assay relative to control; in short: as §2
# SF-295 = experiment: Growth inhibition of human SF-295 cells assessed as cell growth at 10 uM incubated for 48 hrs by sulforhodamine B assay relative to control; in short: as §2
# SF-539 = experiment: Growth inhibition of human SF-539 cells assessed as cell growth at 10 uM incubated for 48 hrs by sulforhodamine B assay relative to control; in short: as §2
# LOX IMVI = experiment: Growth inhibition of human LOX IMVI cells assessed as cell growth at 10 uM incubated for 48 hrs by sulforhodamine B assay relative to control; in short: as §1
# MDA-MB-435 = experiment: Growth inhibition of human MDA-MB-435 cells assessed as cell growth at 10 uM incubated for 48 hrs by sulforhodamine B assay relative to control; in short: as §1
# SK-MEL-28 = experiment: Growth inhibition of human SK-MEL-28 cells assessed as cell growth at 10 uM incubated for 48 hrs by sulforhodamine B assay relative to control; in short: as §2
# SK-MEL-5 = experiment: Growth inhibition of human SK-MEL-5 cells assessed as cell growth at 10 uM incubated for 48 hrs by sulforhodamine B assay relative to control; in short: as §2
# OVCAR-3 = experiment: Growth inhibition of human OVCAR-3 cells assessed as cell growth at 10 uM incubated for 48 hrs by sulforhodamine B assay relative to control; in short: as §2
# OVCAR-4 = experiment: Growth inhibition of human OVCAR-4 cells assessed as cell growth at 10 uM incubated for 48 hrs by sulforhodamine B assay relative to control; in short: as §2
# OVCAR-5 = experiment: Growth inhibition of human OVCAR-5 cells assessed as cell growth at 10 uM incubated for 48 hrs by sulforhodamine B assay relative to control; in short: as §2
# NCI/ADR-RES = experiment: Growth inhibition of human NCI/ADR-RES cells assessed as cell growth at 10 uM incubated for 48 hrs by sulforhodamine B assay relative to control; in short: as §1
# 786-0 = experiment: Growth inhibition of human 786-0 cells assessed as cell growth at 10 uM incubated for 48 hrs by sulforhodamine B assay relative to control; in short: as §3
# ACHN = experiment: Growth inhibition of human ACHN cells assessed as cell growth at 10 uM incubated for 48 hrs by sulforhodamine B assay relative to control
# In short: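 NCI Developmental Therapeutics Program NCI60 human tumour cell line panel, one-dose primary screen with every compound at 10 µM. Growth is expressed as % of untreated control cells (100%).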
# RXF 393 = experiment: Growth inhibition of human RXF 393 cells assessed as cell growth at 10 uM incubated for 48 hrs by sulforhodamine B assay relative to control; in short: as §2
# SN12C = experiment: Growth inhibition of human SN12C cells assessed as cell growth at 10 uM incubated for 48 hrs by sulforhodamine B assay relative to control; in short: as §2
# UO-31 = experiment: Growth inhibition of human UO-31 cells assessed as cell growth at 10 uM incubated for 48 hrs by sulforhodamine B assay relative to control; in short: as §2
# PC-3 = experiment: Growth inhibition of human PC-3 cells assessed as cell growth at 10 uM incubated for 48 hrs by sulforhodamine B assay relative to control; in short: as §2
# DU-145 = experiment: Growth inhibition of human DU-145 cells assessed as cell growth at 10 uM incubated for 48 hrs by sulforhodamine B assay relative to control; in short: as §3
# MCF7 = experiment: Growth inhibition of human MCF7 cells assessed as cell growth at 10 uM incubated for 48 hrs by sulforhodamine B assay relative to control; in short: as §1
# Hs-578T = experiment: Growth inhibition of human Hs-578T cells assessed as cell growth at 10 uM incubated for 48 hrs by sulforhodamine B assay relative to control; in short: as §1
# T47D = experiment: Growth inhibition of human T47D cells assessed as cell growth at 10 uM incubated for 48 hrs by sulforhodamine B assay relative to control; in short: as §2
# MDA-MB-468 = experiment: Growth inhibition of human MDA-MB-468 cells assessed as cell growth at 10 uM incubated for 48 hrs by sulforhodamine B assay relative to control; in short: as §1
# Malme-3M = experiment: Growth inhibition of human Malme-3M cells assessed as cell growth at 10 uM incubated for 48 hrs by sulforhodamine B assay relative to control; in short: as §1
Compound,growth at 10 µM (HL-60(TB)) [%],growth at 10 µM (MOLT-4) [%],growth at 10 µM (RPMI-8226) [%],growth at 10 µM (SR) [%],growth at 10 µM (NCI-H226) [%],growth at 10 µM (NCI-H322M) [%],growth at 10 µM (NCI-H460) [%],growth at 10 µM (HCC 2998) [%],growth at 10 µM (HCT-116) [%],growth at 10 µM (KM12) [%],growth at 10 µM (SW-620) [%],growth at 10 µM (SF-539) [%],growth at 10 µM (LOX IMVI) [%],growth at 10 µM (MDA-MB-435) [%],growth at 10 µM (SK-MEL-28) [%],growth at 10 µM (SK-MEL-5) [%],growth at 10 µM (OVCAR-4) [%],growth at 10 µM (OVCAR-5) [%],growth at 10 µM (NCI/ADR-RES) [%],growth at 10 µM (786-0) [%],other results
CC(C)N1CCc2nc3sc(C(=O)Nc4ccccc4)c(N)c3cc2C1,98.4,106,98.2,86.6,94.8,108,99.6,110,102,101,96.4,93,102,94,108,95,105,90.2,100,108,growth at 10 µM (SF-295): 105%; growth at 10 µM (OVCAR-3): 108%; growth at 10 µM (ACHN): 100%; growth at 10 µM (RXF 393): 102%; growth at 10 µM (SN12C): 106%; growth at 10 µM (UO-31): 87.8%; growth at 10 µM (PC-3): 81.9%; growth at 10 µM (DU-145): 110%; growth at 10 µM (MCF7): 94.7%; growth at 10 µM (Hs-578T): 100%; growth at 10 µM (T47D): 91.7%; growth at 10 µM (MDA-MB-468): 95.6%
CC(=O)c1cccc(NC(=O)c2sc3nc4c(cc3c2N)C(=O)CCC4)c1,102,107,92.7,91.1,102,111,108,97.7,108,95.2,98.4,101,106,66.8,92.4,96,88.1,106,107,97,growth at 10 µM (SF-295): 90.8%; growth at 10 µM (OVCAR-3): 120%; growth at 10 µM (ACHN): 103%; growth at 10 µM (RXF 393): 104%; growth at 10 µM (SN12C): 109%; growth at 10 µM (UO-31): 99.7%; growth at 10 µM (PC-3): 96.3%; growth at 10 µM (DU-145): 108%; growth at 10 µM (MCF7): 84.4%; growth at 10 µM (Hs-578T): 106%; growth at 10 µM (T47D): 93.8%; growth at 10 µM (MDA-MB-468): 82.8%
O=S(=O)(c1ccc(Br)cc1)n1ccc(-c2ccc(OCCCF)cc2)n1,95.7,75.8,77.1,75.2,80.6,104,90.1,90.3,78.7,104,107,90.2,100,98.2,93.4,75.4,71.1,103,78.9,85.3,growth at 10 µM (Malme-3M): 89%; growth at 10 µM (ACHN): 94.1%; growth at 10 µM (RXF 393): 92.7%; growth at 10 µM (SN12C): 87%; growth at 10 µM (UO-31): 69.1%; growth at 10 µM (PC-3): 79.5%; growth at 10 µM (DU-145): 102%; growth at 10 µM (MCF7): 75.6%; growth at 10 µM (Hs-578T): 115%; growth at 10 µM (T47D): 72.6%; growth at 10 µM (MDA-MB-468): 39.8%
Cc1cccc(NC(=O)c2sc3nc4c(cc3c2N)CN(Cc2ccccc2)CC4)c1,108,103,101,95,100,103,98.6,104,92.6,96.4,96.8,79.9,95.8,94.5,103,103,105,104,101,91.5,growth at 10 µM (SF-295): 110%; growth at 10 µM (OVCAR-3): 116%; growth at 10 µM (ACHN): 102%; growth at 10 µM (RXF 393): 103%; growth at 10 µM (SN12C): 107%; growth at 10 µM (UO-31): 98.4%; growth at 10 µM (PC-3): 98%; growth at 10 µM (DU-145): 89.3%; growth at 10 µM (MCF7): 95.9%; growth at 10 µM (Hs-578T): 94.6%; growth at 10 µM (T47D): 98.6%; growth at 10 µM (MDA-MB-468): 94.8%
